Measured values taken from ChEMBL document CHEMBL4190330, “Discovery of Potent and Selective A2A Antagonists with Efficacy in Animal Models of Parkinson's Disease and Depression” (ACS Med Chem Lett, 2017).

biological target: T1, Adenosine receptor A2a (Homo sapiens, UniProt P29274); assay: Displacement of [3H]ZM241385 from human A2A receptor expressed in HEK293 cell membranes after 90 mins radioligand binding assay; conditions: not given
Method in brief: (§1)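 Membranes from HEK-293 cells overexpressing the relevant human adenosine receptor subtype; all points in triplicate; Ki derived from 8-concentration IC50 curves.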

T1 sequence (P29274 whole entry): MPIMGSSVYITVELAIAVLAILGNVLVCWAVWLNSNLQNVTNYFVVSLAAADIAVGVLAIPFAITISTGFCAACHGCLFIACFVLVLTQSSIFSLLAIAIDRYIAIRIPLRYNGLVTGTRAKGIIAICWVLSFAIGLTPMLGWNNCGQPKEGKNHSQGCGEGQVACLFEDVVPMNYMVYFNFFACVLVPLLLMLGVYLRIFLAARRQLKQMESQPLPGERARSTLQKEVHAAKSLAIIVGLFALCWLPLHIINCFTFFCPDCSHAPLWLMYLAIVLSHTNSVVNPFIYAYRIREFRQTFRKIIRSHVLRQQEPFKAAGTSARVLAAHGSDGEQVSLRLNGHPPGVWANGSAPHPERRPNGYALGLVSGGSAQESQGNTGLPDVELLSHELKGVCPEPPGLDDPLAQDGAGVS

SMILES | Ki
Cn1c(=O)n(CCN2CCN(c3ccc(OC(F)F)cc3)CC2)c2nc(N)n3nc(-c4ccco4)nc3c21 | 1.9 nM
COc1ccc(N2CCN(CCn3c(=O)n(C)c4c3nc(N)n3nc(-c5ccco5)nc43)CC2)cc1 | 1 nM
COCCOc1ccc(N2CCN(CCn3c(=O)n(C)c4c3nc(N)n3nc(-c5ccco5)nc43)CC2)cc1 | 2 nM
COc1ccc(N2CCN(CCn3c(=O)n(C)c4c3nc(N)n3nc(-c5ccco5)nc43)CC2)c(F)c1 | 0.4 nM

Continued, values first:

Ki | SMILES
0.6 nM | Cn1c(=O)n(CCN2CCN(c3ccc(C#N)cc3)CC2)c2nc(N)n3nc(-c4ccco4)nc3c21
0.3 nM | Cn1c(=O)n(CCN2CCN(c3ccc(OC4CCOCC4)cc3)CC2)c2nc(N)n3nc(-c4ccco4)nc3c21

species: Homo sapiens; assay: Selectivity ratio of Ki for displacement of [3H]-HEMADO from human A3 receptor expressed in HEK293 cell membranes to Ki for displacement of [3H]ZM241385 from human A2A receptor expressed in HEK293 cell membranes; conditions: not given
Method in brief: (§2)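 Radioligand binding used membranes from HEK-293 cells overexpressing each human adenosine receptor isoform. Points were run in triplicate, and 8-concentration IC50 curves were plotted to give Ki. The selectivity value is the Ki at the off-target isoform divided by the Ki at hA2A.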

SMILES | Ratio Ki
Cn1c(=O)n(CCN2CCN(c3ccc(C#N)cc3)CC2)c2nc(N)n3nc(-c4ccco4)nc3c21 | > 8000
COCCOc1ccc(N2CCN(CCn3c(=O)n(C)c4c3nc(N)n3nc(-c5ccco5)nc43)CC2)cc1 | > 2000

species: Homo sapiens; assay: Selectivity ratio of Ki for displacement of [3H]-DPCPX from human A1 receptor expressed in HEK293 cell membranes to Ki for displacement of [3H]ZM241385 from human A2A receptor expressed in HEK293 cell membranes; conditions: not given; method in brief: as §2

SMILES | Ratio Ki
Cn1c(=O)n(CCN2CCN(c3ccc(C#N)cc3)CC2)c2nc(N)n3nc(-c4ccco4)nc3c21 | > 8000
COCCOc1ccc(N2CCN(CCn3c(=O)n(C)c4c3nc(N)n3nc(-c5ccco5)nc43)CC2)cc1 | 850

biological target: T2, Adenosine receptor A1 (Homo sapiens, UniProt P30542); assay: Displacement of [3H]-DPCPX from human A1 receptor expressed in HEK293 cell membranes after 90 mins radioligand binding assay; conditions: not given; method in brief: as §1
T2 sequence (P30542 whole entry): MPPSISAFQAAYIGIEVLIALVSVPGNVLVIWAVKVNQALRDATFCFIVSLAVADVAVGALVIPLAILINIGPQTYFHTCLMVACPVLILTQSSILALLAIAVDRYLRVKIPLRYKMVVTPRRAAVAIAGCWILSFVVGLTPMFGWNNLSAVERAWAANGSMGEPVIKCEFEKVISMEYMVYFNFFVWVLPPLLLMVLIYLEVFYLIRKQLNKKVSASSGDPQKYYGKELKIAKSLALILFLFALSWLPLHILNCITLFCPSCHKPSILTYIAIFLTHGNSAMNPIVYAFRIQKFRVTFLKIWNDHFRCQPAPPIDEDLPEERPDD

Ki | SMILES
5000 nM | Cn1c(=O)n(CCN2CCN(c3ccc(C#N)cc3)CC2)c2nc(N)n3nc(-c4ccco4)nc3c21
1700 nM | COCCOc1ccc(N2CCN(CCn3c(=O)n(C)c4c3nc(N)n3nc(-c5ccco5)nc43)CC2)cc1

biological target: Adenosine receptor A2a (Rattus norvegicus, UniProt P30543); assay: Antagonist activity at rat A2A receptor assessed as reduction in CGS-21680-induced cAMP level pretreated for 15 mins followed by CGS-21680 addition measured after 30 mins by HTRF assay; type: functional; conditions: not given
Method in brief: (§3)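 HTRF-based cAMP functional assay; each compound tested at 12 concentrations, every point in triplicate; Ki given as mean of two independent experiments (n=2).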

Sequence of Adenosine receptor A2a (Rattus norvegicus, UniProt P30543) (P30543 whole entry): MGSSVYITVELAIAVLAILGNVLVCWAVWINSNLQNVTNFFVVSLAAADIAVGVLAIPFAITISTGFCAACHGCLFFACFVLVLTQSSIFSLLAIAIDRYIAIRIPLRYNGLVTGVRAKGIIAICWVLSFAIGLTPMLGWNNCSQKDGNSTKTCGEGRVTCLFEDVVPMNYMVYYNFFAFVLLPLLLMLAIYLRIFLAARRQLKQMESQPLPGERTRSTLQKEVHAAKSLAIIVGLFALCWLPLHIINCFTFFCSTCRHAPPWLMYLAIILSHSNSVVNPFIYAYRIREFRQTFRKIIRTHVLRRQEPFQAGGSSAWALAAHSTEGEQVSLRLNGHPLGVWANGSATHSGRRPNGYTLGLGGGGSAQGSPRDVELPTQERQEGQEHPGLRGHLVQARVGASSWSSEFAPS

Ki | SMILES
1.07 nM | Cn1c(=O)n(CCN2CCN(c3ccc(OC(F)F)cc3)CC2)c2nc(N)n3nc(-c4ccco4)nc3c21
0.58 nM | COc1ccc(N2CCN(CCn3c(=O)n(C)c4c3nc(N)n3nc(-c5ccco5)nc43)CC2)cc1
1.15 nM | Cn1c(=O)n(CCN2CCN(c3ccc(C#N)cc3)CC2)c2nc(N)n3nc(-c4ccco4)nc3c21
0.28 nM | COCCOc1ccc(N2CCN(CCn3c(=O)n(C)c4c3nc(N)n3nc(-c5ccco5)nc43)CC2)cc1
0.06 nM | COc1ccc(N2CCN(CCn3c(=O)n(C)c4c3nc(N)n3nc(-c5ccco5)nc43)CC2)c(F)c1

biological target: T1, Adenosine receptor A2a; assay: Antagonist activity at human A2A receptor expressed in HEK293 cell membranes assessed as reduction in CGS-21680-induced cAMP level pretreated for 15 mins followed by CGS-21680 addition measured after 30 mins by HTRF assay; type: functional, cell-based; conditions: not given; method in brief: as §3

SMILES | Ki
Cn1c(=O)n(CCN2CCN(c3ccc(OC(F)F)cc3)CC2)c2nc(N)n3nc(-c4ccco4)nc3c21 | 0.27 nM
COc1ccc(N2CCN(CCn3c(=O)n(C)c4c3nc(N)n3nc(-c5ccco5)nc43)CC2)cc1 | 0.21 nM
COCCOc1ccc(N2CCN(CCn3c(=O)n(C)c4c3nc(N)n3nc(-c5ccco5)nc43)CC2)cc1 | 0.42 nM
COc1ccc(N2CCN(CCn3c(=O)n(C)c4c3nc(N)n3nc(-c5ccco5)nc43)CC2)c(F)c1 | 0.06 nM

Results, then the compound that gave them:

Ki | SMILES
0.3 nM | Cn1c(=O)n(CCN2CCN(c3ccc(C#N)cc3)CC2)c2nc(N)n3nc(-c4ccco4)nc3c21
0.26 nM | Cn1c(=O)n(CCN2CCN(c3ccc(OC4CCOCC4)cc3)CC2)c2nc(N)n3nc(-c4ccco4)nc3c21

species: Homo sapiens; assay: Selectivity ratio of Ki for displacement of [3H]-MRS-1754 from human A2B receptor expressed in HEK293 cell membranes to Ki for displacement of [3H]ZM241385 from human A2A receptor expressed in HEK293 cell membranes; conditions: not given; method in brief: as §2

SMILES | Ratio Ki
Cn1c(=O)n(CCN2CCN(c3ccc(C#N)cc3)CC2)c2nc(N)n3nc(-c4ccco4)nc3c21 | > 8000
COCCOc1ccc(N2CCN(CCn3c(=O)n(C)c4c3nc(N)n3nc(-c5ccco5)nc43)CC2)cc1 | > 3000

tested on: not listed separately; assay: Solubility of the compound at pH 7.4; type: physicochemical; conditions: buffer

solubility | SMILES
< 2 µM | Cn1c(=O)n(CCN2CCN(c3ccc(C#N)cc3)CC2)c2nc(N)n3nc(-c4ccco4)nc3c21
< 6 µM | COCCOc1ccc(N2CCN(CCn3c(=O)n(C)c4c3nc(N)n3nc(-c5ccco5)nc43)CC2)cc1

tested on: not listed separately; assay: Metabolic stability in human liver microsomes; type: ADME, microsome; conditions: not given

SMILES | Stability
Cn1c(=O)n(CCN2CCN(c3ccc(OC(F)F)cc3)CC2)c2nc(N)n3nc(-c4ccco4)nc3c21 | Stable
COc1ccc(N2CCN(CCn3c(=O)n(C)c4c3nc(N)n3nc(-c5ccco5)nc43)CC2)cc1 | Stable
COCCOc1ccc(N2CCN(CCn3c(=O)n(C)c4c3nc(N)n3nc(-c5ccco5)nc43)CC2)cc1 | Stable
COc1ccc(N2CCN(CCn3c(=O)n(C)c4c3nc(N)n3nc(-c5ccco5)nc43)CC2)c(F)c1 | Stable

Results, then the compound that gave them:

Stability | SMILES
Stable | Cn1c(=O)n(CCN2CCN(c3ccc(C#N)cc3)CC2)c2nc(N)n3nc(-c4ccco4)nc3c21
Stable | Cn1c(=O)n(CCN2CCN(c3ccc(OC4CCOCC4)cc3)CC2)c2nc(N)n3nc(-c4ccco4)nc3c21

biological target: T3, Adenosine receptor A1 (Homo sapiens) (UniProt P30542); assay: Displacement of [3H]-DPCPX from human A1 receptor expressed in HEK293 cell membranes at 1 uM after 90 mins radioligand binding assay relative to control; conditions: not given
T3 sequence (whole entry): T2 sequence (P30542 whole entry)

inhibition | SMILES
34% | Cn1c(=O)n(CCN2CCN(c3ccc(OC(F)F)cc3)CC2)c2nc(N)n3nc(-c4ccco4)nc3c21
58% | COc1ccc(N2CCN(CCn3c(=O)n(C)c4c3nc(N)n3nc(-c5ccco5)nc43)CC2)cc1
56% | Cn1c(=O)n(CCN2CCN(c3ccc(OC4CCOCC4)cc3)CC2)c2nc(N)n3nc(-c4ccco4)nc3c21
45% | COc1ccc(N2CCN(CCn3c(=O)n(C)c4c3nc(N)n3nc(-c5ccco5)nc43)CC2)c(F)c1

tested on: not listed separately; assay: Metabolic stability in rat liver microsomes; type: ADME, microsome; conditions: not given

SMILES | Stability
Cn1c(=O)n(CCN2CCN(c3ccc(OC(F)F)cc3)CC2)c2nc(N)n3nc(-c4ccco4)nc3c21 | Stable
COc1ccc(N2CCN(CCn3c(=O)n(C)c4c3nc(N)n3nc(-c5ccco5)nc43)CC2)cc1 | Stable
COCCOc1ccc(N2CCN(CCn3c(=O)n(C)c4c3nc(N)n3nc(-c5ccco5)nc43)CC2)cc1 | Stable
COc1ccc(N2CCN(CCn3c(=O)n(C)c4c3nc(N)n3nc(-c5ccco5)nc43)CC2)c(F)c1 | Stable

The remaining lines, values ahead:

Stability | SMILES
Stable | Cn1c(=O)n(CCN2CCN(c3ccc(C#N)cc3)CC2)c2nc(N)n3nc(-c4ccco4)nc3c21
Stable | Cn1c(=O)n(CCN2CCN(c3ccc(OC4CCOCC4)cc3)CC2)c2nc(N)n3nc(-c4ccco4)nc3c21
